Measured values published in ChEMBL document CHEMBL4196166 (J Med Chem, 2018).
Active and inactive are the calls of the source.

Legend:
[1] = target: Lysosomal Pro-X carboxypeptidase (Homo sapiens) (UniProt P42785); assay: Inhibition of prolylcarboxypeptidase (unknown origin) at 10 nM to 33.3 uM after 30 mins by gel-based ABPP assay
[2] = target: Complement C1s subcomponent (Homo sapiens) (UniProt P09871); assay: Inhibition of C1S (unknown origin) at 10 nM to 33.3 uM after 30 mins by gel-based ABPP assay
Complement C1s subcomponent (Homo sapiens), sequence (P09871 16-437 limits assumed): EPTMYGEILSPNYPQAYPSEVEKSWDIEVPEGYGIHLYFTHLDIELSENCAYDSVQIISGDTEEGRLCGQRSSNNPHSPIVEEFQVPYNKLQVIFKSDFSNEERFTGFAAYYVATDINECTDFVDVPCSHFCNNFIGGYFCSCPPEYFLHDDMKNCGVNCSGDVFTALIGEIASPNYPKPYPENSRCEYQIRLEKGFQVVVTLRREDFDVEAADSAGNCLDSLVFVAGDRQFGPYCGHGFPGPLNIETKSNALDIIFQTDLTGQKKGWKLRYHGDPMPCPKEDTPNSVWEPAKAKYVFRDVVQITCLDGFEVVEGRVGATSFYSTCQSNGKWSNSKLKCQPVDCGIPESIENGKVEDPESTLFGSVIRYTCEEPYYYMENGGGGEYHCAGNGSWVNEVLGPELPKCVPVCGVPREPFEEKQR
Complement C1s subcomponent (Homo sapiens), sequence (P09871 438-688 limits assumed): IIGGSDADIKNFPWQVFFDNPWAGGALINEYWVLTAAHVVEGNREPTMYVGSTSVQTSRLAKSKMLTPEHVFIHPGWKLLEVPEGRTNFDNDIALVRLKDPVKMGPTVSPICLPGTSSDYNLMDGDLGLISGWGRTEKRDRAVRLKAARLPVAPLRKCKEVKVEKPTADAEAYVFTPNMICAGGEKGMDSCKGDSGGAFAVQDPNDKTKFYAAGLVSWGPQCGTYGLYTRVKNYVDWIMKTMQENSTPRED

[3] = target: Transmembrane protease serine 11D (Homo sapiens) (UniProt O60235); assay: Inhibition of transmembrane protease serine 11D (unknown origin) at 10 nM to 33.3 uM after 30 mins by gel-based ABPP assay
Transmembrane protease serine 11D (Homo sapiens), sequence (O60235 1-186 limits assumed): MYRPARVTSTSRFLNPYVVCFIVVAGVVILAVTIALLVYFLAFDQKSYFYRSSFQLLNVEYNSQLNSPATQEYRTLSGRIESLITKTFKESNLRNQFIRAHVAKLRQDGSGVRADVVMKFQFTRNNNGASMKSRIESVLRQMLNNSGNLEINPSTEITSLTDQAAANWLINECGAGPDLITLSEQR
Transmembrane protease serine 11D (Homo sapiens), sequence (O60235 187-418 limits assumed): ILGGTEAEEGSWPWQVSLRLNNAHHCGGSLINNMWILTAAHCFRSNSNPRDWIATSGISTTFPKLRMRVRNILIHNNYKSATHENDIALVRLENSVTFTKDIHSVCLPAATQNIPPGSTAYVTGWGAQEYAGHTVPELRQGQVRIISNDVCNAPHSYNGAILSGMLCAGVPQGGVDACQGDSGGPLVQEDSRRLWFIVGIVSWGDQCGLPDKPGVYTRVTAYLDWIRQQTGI

[4] = tested on: ASPC1; assay: Antimetastatic activity against human AsPC1 cells xenografted in BALB/c nu/nu mouse co-implanted with human PSC assessed as reduction in metastasis lesions in liver at 10 mg/kg/day, ip measured after 28 days post first dose by haematoxylin and eosin staining-based microscopic analysis; assay type: functional, organism-based
Outline: (§1)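 Female athymic BALB/c nu/nu mice, 6–8 weeks old. 1×10^6 AsPC-1 and 1×10^6 human pancreatic stellate cells in 50 µL PBS injected into the pancreatic tail. Treatment randomized on day 7 (n = 4/group) for 4 weeks: 10 mg/kg/day ip in 50 mM sodium acetate pH 5.5/10% DMSO/1% Kolliphor HS-15, or gemcitabine 75 mg/kg by oral gavage twice weekly, or vehicle. At kill, liver scored for visible macrometastases, fixed in formalin, and 4 µm sections stained with H&E. Chi-square test.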

[5] = tested on: Homo sapiens; assay: Antimetastatic activity against human PSC xenografted in BALB/c nu/nu mouse co-implanted with human AsPC1 cells assessed as reduction in metastasis lesions in liver at 10 mg/kg/day, ip measured after 28 days post first dose by haematoxylin and eosin staining-based microscopic analysis; assay type: functional, organism-based; outline: as §1
[6] = target: Plasminogen (Homo sapiens, UniProt P00747); assay: Inhibition of plasmin (unknown origin) at 10 nM to 33.3 uM after 30 mins by gel-based ABPP assay
Plasminogen, sequence (P00747 97-580 limits assumed): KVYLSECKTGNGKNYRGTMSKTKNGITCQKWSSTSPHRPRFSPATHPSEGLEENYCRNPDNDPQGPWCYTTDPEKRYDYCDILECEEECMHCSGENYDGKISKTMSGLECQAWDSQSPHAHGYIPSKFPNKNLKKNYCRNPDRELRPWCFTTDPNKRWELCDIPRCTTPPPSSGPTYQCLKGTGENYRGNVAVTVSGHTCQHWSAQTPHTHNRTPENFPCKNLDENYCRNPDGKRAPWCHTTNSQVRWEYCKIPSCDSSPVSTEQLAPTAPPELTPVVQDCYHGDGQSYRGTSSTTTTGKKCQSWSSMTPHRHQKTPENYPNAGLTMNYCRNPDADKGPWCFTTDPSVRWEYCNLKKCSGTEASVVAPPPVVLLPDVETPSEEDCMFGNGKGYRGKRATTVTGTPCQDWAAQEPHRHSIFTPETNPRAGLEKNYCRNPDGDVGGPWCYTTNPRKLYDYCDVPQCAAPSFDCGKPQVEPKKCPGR
Plasminogen, sequence (P00747 581-810 limits assumed): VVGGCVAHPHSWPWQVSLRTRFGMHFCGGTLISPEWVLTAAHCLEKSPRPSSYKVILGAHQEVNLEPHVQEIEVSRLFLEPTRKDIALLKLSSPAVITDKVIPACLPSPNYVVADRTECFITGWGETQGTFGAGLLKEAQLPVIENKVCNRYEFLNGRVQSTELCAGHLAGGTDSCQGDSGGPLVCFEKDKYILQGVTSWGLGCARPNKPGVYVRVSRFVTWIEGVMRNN

[7] = target: Adenosine receptor A2a (Homo sapiens) (UniProt P29274); assay: Displacement of [3H]ZM241385 from human wild type adenosine A2A receptor at 10 uM
Adenosine receptor A2a (Homo sapiens), sequence (P29274 whole entry): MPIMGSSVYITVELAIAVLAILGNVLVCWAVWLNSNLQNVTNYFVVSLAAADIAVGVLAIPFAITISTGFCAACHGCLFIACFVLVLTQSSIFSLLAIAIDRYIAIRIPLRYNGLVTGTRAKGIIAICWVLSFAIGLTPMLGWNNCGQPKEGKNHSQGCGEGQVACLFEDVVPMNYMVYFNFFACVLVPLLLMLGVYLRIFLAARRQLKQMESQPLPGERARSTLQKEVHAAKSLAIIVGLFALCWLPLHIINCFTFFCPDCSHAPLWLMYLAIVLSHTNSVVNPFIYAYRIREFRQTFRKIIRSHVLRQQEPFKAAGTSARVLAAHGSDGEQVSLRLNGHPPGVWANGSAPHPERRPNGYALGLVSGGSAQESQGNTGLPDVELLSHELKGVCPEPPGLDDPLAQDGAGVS
Outline: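 Compounds tested at 10 µM for displacement of 2.5 nM [3H]ZM241385 from human wild-type A2A receptor. Total binding taken without inhibitor. Nonspecific binding defined with 100 µM NECA. At least three independent experiments, each in duplicate. Mean ± SEM.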

Lysosomal Pro-X carboxypeptidase (Homo sapiens), sequence (P42785 whole entry): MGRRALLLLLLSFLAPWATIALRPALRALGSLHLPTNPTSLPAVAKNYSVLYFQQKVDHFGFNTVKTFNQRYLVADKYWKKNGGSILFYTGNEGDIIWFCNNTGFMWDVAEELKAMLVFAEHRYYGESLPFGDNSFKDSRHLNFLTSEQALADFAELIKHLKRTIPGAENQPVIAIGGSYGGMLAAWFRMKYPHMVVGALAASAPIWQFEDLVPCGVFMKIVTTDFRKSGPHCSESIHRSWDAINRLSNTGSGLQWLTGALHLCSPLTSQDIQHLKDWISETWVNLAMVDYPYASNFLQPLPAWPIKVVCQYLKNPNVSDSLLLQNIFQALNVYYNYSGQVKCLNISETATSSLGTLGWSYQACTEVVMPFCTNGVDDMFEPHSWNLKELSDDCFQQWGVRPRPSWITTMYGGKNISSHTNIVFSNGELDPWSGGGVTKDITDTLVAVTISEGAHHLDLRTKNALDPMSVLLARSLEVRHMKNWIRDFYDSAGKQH

COc1ncc(-c2nc(C(=O)NC(=N)N)c(N)nc2N2CCCCCC2)cn1
active: inhibition [1] | inhibition [2] | inhibition [3] | Activity [4] | Activity [5] | inhibition [6]

N=C(N)NC(=O)c1nc(Cl)c(N2CCCCCC2)nc1N [N,N-HEXAMETHYLENEAMILORIDE]
active: inhibition [7]
